{"source": "ChEMBL document CHEMBL1122744", "about": "“2-Chloroethyl (methylsulfonyl)methanesulfonate and related (methylsulfonyl)methanesulfonates. Antineoplastic activity in vivo” (J Med Chem, 1984)", "key": {"[1]": {"assay": "Median survival time of the treated control groups, in which there are no 30-day survivors at dose 50 mg/kg in exp2", "format": "functional"}, "Mus musculus [2]": {"test_system": "Mus musculus", "assay": "Median survival time of the treated control groups, in which there are no 30-day survivors at dose 25 mg/kg in exp2", "format": "functional"}, "Mus musculus [3]": {"test_system": "Mus musculus", "assay": "Mortality by day 5 expressed as number of mice died to the total treated at dose 12 mg/kg in exp2; 0/6", "format": "ADME, organism-based", "set-up": "dose 12 mg/kg", "settings": "in vivo"}, "[4]": {"assay": "Ratio of median survival times for non-survivors at dose 50 mg/kg in exp1", "format": "functional", "set-up": "unit: %", "outline": "(§1)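 Mice were inoculated ip with 10^6 P388 leukemia cells on day 0. Groups of six (occasionally five) were dosed ip qd on days 1–5 with fresh suspensions; 30 mice served as untreated controls. Deaths were recorded daily up to day 60. T/C% compares the median survival of treated non-survivors (<60 days) with the control median. Medians used grouped data when there were no 30-day survivors, otherwise ungrouped data. t = toxic.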"}, "Mus musculus [5]": {"test_system": "Mus musculus", "assay": "Mortality by day 5 expressed as number of mice died to the total treated at dose 200 mg/kg in exp1; 5/6", "format": "ADME, organism-based", "set-up": "dose 200 mg/kg", "settings": "in vivo"}, "Mus musculus [6]": {"test_system": "Mus musculus", "assay": "Median survival time of the treated control groups, in which there are no 30-day survivors at dose 100 mg/kg in exp2", "format": "functional"}, "[7]": {"assay": "Ratio of number of 60-day survivors to the total treated mice at dose 100 mg/kg in exp1; 0/6", "format": "functional"}, "Mus musculus [8]": {"test_system": "Mus musculus", "assay": "Change in weight by day 5, obtained by subtracting treated groups of animals minus control groups of animals at dose 100 mg/kg in exp1.", "format": "functional", "outline": "(§2)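 Mice were inoculated ip with 10^6 P388 leukemia cells on day 0, when treated and control mice weighed 19–22 g. Treatment was given ip once daily on days 1–5, within about 5 min of preparing the solution or suspension. Groups of six (occasionally five) were treated, with 30 untreated inoculated mice as controls. The day-5 weight change is the mean treated change minus the mean control change.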"}, "Mus musculus [9]": {"test_system": "Mus musculus", "assay": "Median survival time of the treated control groups, in which there are no 30-day survivors at dose 25 mg/kg in exp1", "format": "functional"}, "[10]": {"assay": "Median survival time of the treated control groups, in which there are no 30-day survivors at dose 50 mg/kg in exp1", "format": "functional"}, "Mus musculus [11]": {"test_system": "Mus musculus", "assay": "Mortality by day 5 expressed as number of mice died to the total treated at dose 100 mg/kg in exp2; 2/6", "format": "ADME, organism-based", "set-up": "dose 100 mg/kg", "settings": "in vivo"}, "Mus musculus [12]": {"test_system": "Mus musculus", "assay": "Median survival time of the treated control groups, in which there are no 30-day survivors at dose 12 mg/kg in exp2", "format": "functional"}, "Mus musculus [13]": {"test_system": "Mus musculus", "assay": "Change in weight by day 5, obtained by subtracting treated groups of animals minus control groups of animals at dose 50 mg/kg in exp2", "format": "functional", "outline": "as §2"}, "[14]": {"assay": "Ratio of median survival times for non-survivors at dose 12 mg/kg in exp2", "format": "functional", "outline": "as §1"}, "Mus musculus [15]": {"test_system": "Mus musculus", "assay": "Median survival time of the untreated control groups, in which there are no 30-day survivors at dose 100 mg/kg in exp2", "format": "functional"}, "Mus musculus [16]": {"test_system": "Mus musculus", "assay": "Median survival time of the untreated control groups, in which there are no 30-day survivors at dose 200 mg/kg in exp1", "format": "functional"}, "Mus musculus [17]": {"test_system": "Mus musculus", "assay": "Change in weight by day 5, obtained by subtracting treated groups of animals minus control groups of animals at dose 25 mg/kg in exp1.", "format": "functional", "outline": "as §2"}, "[18]": {"assay": "Median survival time of the untreated control groups, in which there are no 30-day survivors at dose 25 mg/kg in exp2", "format": "functional"}, "[19]": {"assay": "Ratio of median survival times for non-survivors at dose 25 mg/kg in exp1", "format": "functional"}, "Mus musculus [20]": {"test_system": "Mus musculus", "assay": "Median survival time of the treated control groups, in which there are no 30-day survivors at dose 100 mg/kg in exp1", "format": "functional"}, "[21]": {"assay": "Ratio of median survival times for non-survivors at dose 200 mg/kg in exp1; t= toxic", "format": "ADME, organism-based", "set-up": "dose 200 mg/kg", "settings": "in vivo", "outline": "as §1"}, "Mus musculus [22]": {"test_system": "Mus musculus", "assay": "Mortality by day 5 expressed as number of mice died to the total treated at dose 25 mg/kg in exp1; 0/6", "format": "ADME, organism-based", "set-up": "dose 25 mg/kg", "settings": "in vivo"}, "[23]": {"assay": "Median survival time of the untreated control groups, in which there are no 30-day survivors at dose 50 mg/kg in exp1", "format": "functional"}, "[24]": {"assay": "Ratio of median survival times for non-survivors at dose 25 mg/kg in exp2", "format": "functional", "outline": "as §1"}, "Mus musculus [25]": {"test_system": "Mus musculus", "assay": "Change in weight by day 5, obtained by subtracting treated groups of animals minus control groups of animals at dose 200 mg/kg in exp1.", "format": "functional", "outline": "as §2"}, "Mus musculus [26]": {"test_system": "Mus musculus", "assay": "Change in weight by day 5, obtained by subtracting treated groups of animals minus control groups of animals at dose 12 mg/kg in exp2", "format": "functional", "outline": "as §2"}, "[27]": {"assay": "Ratio of number of 30-day survivors to the total treated mice at dose 100 mg/kg in exp1; 1/6", "format": "functional"}, "[28]": {"assay": "Ratio of number of 60-day survivors to the total treated mice at dose 100 mg/kg in exp2; 0/6", "format": "functional"}, "[29]": {"assay": "Ratio of median survival times for non-survivors at dose 100 mg/kg in exp1", "format": "functional", "set-up": "unit: %", "outline": "as §1"}, "Mus musculus [30]": {"test_system": "Mus musculus", "assay": "Mortality by day 5 expressed as number of mice died to the total treated at dose 50 mg/kg in exp1; 0/6", "format": "ADME, organism-based", "set-up": "dose 50 mg/kg", "settings": "in vivo"}, "Mus musculus [31]": {"test_system": "Mus musculus", "assay": "Mortality by day 5 expressed as number of mice died to the total treated at dose 100 mg/kg in exp1; 0/6", "format": "ADME, organism-based", "set-up": "dose 100 mg/kg", "settings": "in vivo"}, "Mus musculus [32]": {"test_system": "Mus musculus", "assay": "Change in weight by day 5, obtained by subtracting treated groups of animals minus control groups of animals at dose 50 mg/kg in exp1.", "format": "functional", "outline": "as §2"}, "[33]": {"assay": "Ratio of median survival times for non-survivors at dose 100 mg/kg in exp2", "format": "functional", "outline": "as §1"}, "Mus musculus [34]": {"test_system": "Mus musculus", "assay": "Median survival time of the untreated control groups, in which there are no 30-day survivors at dose 100 mg/kg in exp1", "format": "functional"}, "Mus musculus [35]": {"test_system": "Mus musculus", "assay": "Ratio of number of 30-day survivors to the total treated mice at dose 100 mg/kg in exp2*-toxic; 1/6", "format": "ADME, organism-based", "set-up": "dose 100 mg/kg", "settings": "in vivo, 720 h"}, "Mus musculus [36]": {"test_system": "Mus musculus", "assay": "Ratio of median survival times for non-survivors at dose 50 mg/kg in exp2", "format": "functional", "outline": "as §1"}, "Mus musculus [37]": {"test_system": "Mus musculus", "assay": "Change in weight by day 5, obtained by subtracting treated groups of animals minus control groups of animals at dose 25 mg/kg in exp2", "format": "functional", "outline": "as §2"}, "Mus musculus [38]": {"test_system": "Mus musculus", "assay": "Change in weight by day 5, obtained by subtracting treated groups of animals minus control groups of animals at dose 100 mg/kg in exp2*-mortality was 5/6 by day 7", "format": "functional", "outline": "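Mice were inoculated ip with 10^6 P388 leukemia cells on day 0 and weighed 19–22 g that day. Compound was given ip once daily on days 1–5, within about 5 min of preparing the solution or suspension, to groups of six (occasionally five). Thirty inoculated untreated mice served as controls. The value is the average weight change of treated mice minus that of controls on day 5.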"}, "Mus musculus [39]": {"test_system": "Mus musculus", "assay": "Mortality by day 5 expressed as number of mice died to the total treated at dose 25 mg/kg in exp2; 0/6", "format": "ADME, organism-based", "set-up": "dose 25 mg/kg", "settings": "in vivo"}, "Mus musculus [40]": {"test_system": "Mus musculus", "assay": "Mortality by day 5 expressed as number of mice died to the total treated at dose 50 mg/kg in exp2; 0/6", "format": "ADME, organism-based", "set-up": "dose 50 mg/kg", "settings": "in vivo"}, "Mus musculus [41]": {"test_system": "Mus musculus", "assay": "Median survival time of the untreated control groups, in which there are no 30-day survivors at dose 25 mg/kg in exp1", "format": "functional"}, "Mus musculus [42]": {"test_system": "Mus musculus", "assay": "Median survival time of the untreated control groups, in which there are no 30-day survivors at dose 12 mg/kg in exp2", "format": "functional"}}, "data": [{"smiles": "CS(=O)(=O)CS(=O)(=O)OCCBr", "values": [{"measurement": "Median survival time", "setting": "[1]", "result": 18}, {"measurement": "Median survival time", "setting": "Mus musculus [2]", "result": 16}, {"measurement": "Mortality", "setting": "Mus musculus [3]", "result": 0}, {"measurement": "Ratio", "setting": "[4]", "result": 159}, {"measurement": "Mortality", "setting": "Mus musculus [5]", "result": 5}, {"measurement": "Median survival time", "setting": "Mus musculus [6]", "result": 7}, {"measurement": "Ratio", "setting": "[7]", "result": 0}, {"measurement": "Change in weight", "setting": "Mus musculus [8]", "result": -2.9}, {"measurement": "Median survival time", "setting": "Mus musculus [9]", "result": 14.3}, {"measurement": "Median survival time", "setting": "[10]", "result": 16.7}, {"measurement": "Mortality", "setting": "Mus musculus [11]", "result": 2}, {"measurement": "Median survival time", "setting": "Mus musculus [12]", "result": 12.8}, {"measurement": "Change in weight", "setting": "Mus musculus [13]", "result": -1.8}, {"measurement": "Ratio", "setting": "[14]", "result": 98}, {"measurement": "Median survival time", "setting": "Mus musculus [15]", "result": 13}, {"measurement": "Median survival time", "setting": "Mus musculus [16]", "result": 10.5}, {"measurement": "Change in weight", "setting": "Mus musculus [17]", "result": -0.8}, {"measurement": "Median survival time", "setting": "[18]", "result": 13}, {"measurement": "Ratio", "setting": "[19]", "result": 136}, {"measurement": "Median survival time", "setting": "Mus musculus [20]", "result": 23.5}, {"measurement": "Ratio", "setting": "[21]", "result": "Toxic"}, {"measurement": "Mortality", "setting": "Mus musculus [22]", "result": 0}, {"measurement": "Median survival time", "setting": "[23]", "result": 10.5}, {"measurement": "Ratio", "setting": "[24]", "result": 123}, {"measurement": "Change in weight", "setting": "Mus musculus [25]", "result": -5.4}, {"measurement": "Change in weight", "setting": "Mus musculus [26]", "result": 0.3}, {"measurement": "Ratio", "setting": "[27]", "result": 1}, {"measurement": "Ratio", "setting": "[28]", "result": 0}, {"measurement": "Ratio", "setting": "[29]", "result": 224}, {"measurement": "Mortality", "setting": "Mus musculus [30]", "result": 0}, {"measurement": "Mortality", "setting": "Mus musculus [31]", "result": 0}, {"measurement": "Change in weight", "setting": "Mus musculus [32]", "result": -2.1}, {"measurement": "Ratio", "setting": "[33]", "result": 54}, {"measurement": "Median survival time", "setting": "Mus musculus [34]", "result": 10.5}, {"measurement": "Ratio", "setting": "Mus musculus [35]", "result": 1}, {"measurement": "Ratio", "setting": "Mus musculus [36]", "result": 138}, {"measurement": "Change in weight", "setting": "Mus musculus [37]", "result": -1.5}, {"measurement": "Change in weight", "setting": "Mus musculus [38]", "result": -4.7}, {"measurement": "Mortality", "setting": "Mus musculus [39]", "result": 0}, {"measurement": "Mortality", "setting": "Mus musculus [40]", "result": 0}, {"measurement": "Median survival time", "setting": "Mus musculus [41]", "result": 10.5}, {"measurement": "Median survival time", "setting": "Mus musculus [42]", "result": 13}]}]}
